Assay results from different studies.
Target: Serine/threonine-protein kinase Nek10 (NEK10, Homo sapiens, UniProt Q6ZWH5)
Residues used in one study (Q6ZWH5 1-1172): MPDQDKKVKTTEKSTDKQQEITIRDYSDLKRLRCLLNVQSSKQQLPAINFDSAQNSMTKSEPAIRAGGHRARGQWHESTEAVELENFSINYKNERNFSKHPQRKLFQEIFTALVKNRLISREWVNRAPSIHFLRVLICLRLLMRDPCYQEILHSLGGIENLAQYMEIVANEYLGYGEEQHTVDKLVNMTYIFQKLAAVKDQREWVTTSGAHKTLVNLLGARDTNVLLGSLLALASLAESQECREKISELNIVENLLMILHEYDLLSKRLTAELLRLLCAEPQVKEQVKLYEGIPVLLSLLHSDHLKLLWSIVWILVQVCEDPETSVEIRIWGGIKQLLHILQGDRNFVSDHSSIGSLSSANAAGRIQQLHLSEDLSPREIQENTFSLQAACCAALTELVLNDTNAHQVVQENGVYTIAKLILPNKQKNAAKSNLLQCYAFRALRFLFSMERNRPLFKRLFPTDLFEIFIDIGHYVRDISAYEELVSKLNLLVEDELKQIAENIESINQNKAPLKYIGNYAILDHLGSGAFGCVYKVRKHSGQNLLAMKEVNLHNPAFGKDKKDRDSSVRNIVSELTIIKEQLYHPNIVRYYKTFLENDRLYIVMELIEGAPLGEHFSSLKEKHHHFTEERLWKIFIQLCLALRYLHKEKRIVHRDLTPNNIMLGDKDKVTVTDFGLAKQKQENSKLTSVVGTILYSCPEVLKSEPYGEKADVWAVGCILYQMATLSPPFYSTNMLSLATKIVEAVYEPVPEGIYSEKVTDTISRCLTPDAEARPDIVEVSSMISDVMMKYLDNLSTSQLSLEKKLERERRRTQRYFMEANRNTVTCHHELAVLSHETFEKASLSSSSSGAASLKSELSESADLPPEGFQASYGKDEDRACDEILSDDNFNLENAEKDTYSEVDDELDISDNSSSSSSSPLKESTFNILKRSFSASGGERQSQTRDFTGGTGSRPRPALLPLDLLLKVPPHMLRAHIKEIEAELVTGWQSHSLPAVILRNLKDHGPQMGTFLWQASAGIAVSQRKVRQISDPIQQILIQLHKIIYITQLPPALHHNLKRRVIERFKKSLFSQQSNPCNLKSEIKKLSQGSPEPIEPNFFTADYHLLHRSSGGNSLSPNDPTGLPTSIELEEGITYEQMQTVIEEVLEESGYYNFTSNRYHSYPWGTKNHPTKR

The remaining binding of `C[C@H]1CCN(c2nccc(-c3cnn4ncccc34)n2)C1` is reported as 91% (binding; 1 µM).
`COc1ncc2cc3ccccc3nc2c1C#N` has a remaining binding of 98% (cell-free assay, competition with immobilised ligand; 5 µM).
For `N[C@@H]1CCN(c2nccc(-c3cnn4ncccc34)n2)C1`, the remaining binding was 100% (binding; 1 µM).
The remaining binding of `O=C(c1ccc(Nc2ncc(Cl)c(-c3ccc(Cl)s3)n2)cc1)N1CCC(N2CCCC2)CC1` is reported as 30% (binding, competition with immobilised ligand; 1 µM).
With `C=CC(=O)N1CCC(C(=O)NCC(=O)N2CCN(c3nc(-c4cnc(N)nc4C(F)F)nc(N4CCOCC4)n3)CC2)CC1` the remaining binding was 76% (binding, competition with immobilised ligand; 1 µM).
`O=C(NCC1CCOCC1)c1n[nH]cc1NC(=O)c1c(F)cccc1F` gave a remaining binding of 72% (binding, competition with immobilised ligand; 1 µM).
The remaining binding of `Cc1cnc(Nc2ccc(C(=O)N3CCC(N4CCCC4)CC3)cc2)nc1-c1cc2ccccc2s1` is reported as 71% (binding, competition with immobilised ligand; 1 µM).
The remaining binding of `O=C(Nc1cccnn1)N1CCC(=Cc2cccc(Oc3ccc(C(F)(F)F)cn3)c2)CC1` is reported as 100% (cell-free assay, competition with immobilised ligand; 1 µM).
The remaining binding of `CNC(=O)[C@@H]1CC[C@@H](n2c(-c3ccc4cnccc4c3)nc3ccc(C(=O)NCc4cccc(C(N)=O)c4)cc32)C1` is reported as 92% (binding, competition with immobilised ligand; 1 µM).
`CN(C)c1ncnc(-c2ccc3nc(Nc4cc(CN5CCN(C(=O)CC(F)(F)F)CC5)ccn4)[nH]c3c2)c1Cl` gave a remaining binding of 72% (cell-free assay, competition with immobilised ligand; 1 µM).
`CN(C)c1nccc(-c2cnn3ncccc23)n1` has a remaining binding of 100% (binding; 1 µM).
For `COc1cc(-c2cn(C3CCc4ccccc4N(CC(F)(F)F)C3=O)nn2)ccc1-n1ccc(C)n1` (centres unmarked), the remaining binding was 81% (cell-free assay, competition with immobilised ligand; 1 µM).
With `COc1cnc(Nc2cccc(S(N)(=O)=O)c2)nc1N1CCN(c2ccccc2)CC1` the remaining binding was 69% (binding, competition with immobilised ligand; 1 µM).
With `Cc1c[nH]c2nccc(Oc3c(F)cc(Nc4cc(Cl)nc(N)n4)cc3F)c12` the remaining binding was 75% (cell-free assay, competition with immobilised ligand; 0.1 µM).
For `CN(CCCC(F)(F)F)c1nccc(-c2cnn3ncccc23)n1`, the remaining binding was 90% (binding; 1 µM).
`C[C@@H](c1cccc(C#N)c1)n1cc(Cl)cc(C(N)=O)c1=N` has a remaining binding of 91% (cell-free assay, competition with immobilised ligand; 1 µM).
`O=C(NCCCN1CCOCC1)c1ccc(Nc2ncc(Cl)c(-c3ccc(Cl)s3)n2)cc1` gave a remaining binding of 48% (binding, competition with immobilised ligand; 1 µM).
